Reference: ChEMBL document CHEMBL3525925, “In vitro studies on the oxidative metabolism of 20(s)-ginsenoside Rh2 in human, monkey, dog, rat, and mouse liver microsomes, and human liver s9” (Drug Metab Dispos, 2012)

Assays:
Liver microsome [1] = assay: Drug metabolism in human liver microsomes assessed as oxidative metabolism at 10 uM in presence of 0.4 uM ticlopidine CYP2B6/CYP2C19 inhibitor; format: ADME
Outline: (§1)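 Pooled human liver microsomes (1 mg/ml, mixed-gender, 50 donors), 10 µM Rh2, 2 mM NADPH and selective inhibitor in 100 mM potassium phosphate pH 7.4; 37°C, 60 min; ice-cold acetonitrile stop; uninhibited controls; duplicates; formation of M1-2, M1-3 and M1-4+M1-5 quantified by LC/ion-trap MSn.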

Liver microsome [2] = assay: Drug metabolism in human liver microsomes assessed as oxidative metabolism at 10 uM in presence of 1 uM sulfaphenazole CYP2C9 inhibitor; format: ADME; outline: as §1
Cytochrome P450 2A6 = target: T1, Cytochrome P450 2A6 (Homo sapiens, UniProt P11509); assay: Drug metabolism in human recombinant CYP2A6 mediated oxidative metabolism at 10 uM; format: ADME; conditions: recombinant enzyme
T1 sequence (P11509 whole entry): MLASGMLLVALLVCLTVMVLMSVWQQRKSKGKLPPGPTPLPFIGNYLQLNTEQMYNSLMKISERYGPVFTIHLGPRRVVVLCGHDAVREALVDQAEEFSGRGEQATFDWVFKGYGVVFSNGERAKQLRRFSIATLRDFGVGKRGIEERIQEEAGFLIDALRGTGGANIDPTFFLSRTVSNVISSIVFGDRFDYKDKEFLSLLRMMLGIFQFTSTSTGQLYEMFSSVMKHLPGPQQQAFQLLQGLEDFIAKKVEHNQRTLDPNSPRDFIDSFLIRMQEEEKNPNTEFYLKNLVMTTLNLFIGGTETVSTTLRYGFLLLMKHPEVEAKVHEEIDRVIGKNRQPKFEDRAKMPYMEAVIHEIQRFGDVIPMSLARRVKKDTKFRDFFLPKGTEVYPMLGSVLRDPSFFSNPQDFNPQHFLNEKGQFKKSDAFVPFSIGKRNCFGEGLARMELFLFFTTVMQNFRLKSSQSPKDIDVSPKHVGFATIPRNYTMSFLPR
Outline: (§2)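 Recombinant human P450 at 50 nM incubated with 10 µM Rh2 and 2 mM NADPH in 100 mM potassium phosphate pH 7.4, 37°C, 60 min; ice-cold acetonitrile stop; duplicates; metabolites detected by LC/ion-trap MSn.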

Cytochrome P450 2C8 = target: T2, Cytochrome P450 2C8 (Homo sapiens, UniProt P10632); assay: Drug metabolism in human recombinant CYP2C8 mediated oxidative metabolism at 10 uM; format: ADME; conditions: recombinant enzyme; outline: as §2
T2 sequence (P10632 whole entry): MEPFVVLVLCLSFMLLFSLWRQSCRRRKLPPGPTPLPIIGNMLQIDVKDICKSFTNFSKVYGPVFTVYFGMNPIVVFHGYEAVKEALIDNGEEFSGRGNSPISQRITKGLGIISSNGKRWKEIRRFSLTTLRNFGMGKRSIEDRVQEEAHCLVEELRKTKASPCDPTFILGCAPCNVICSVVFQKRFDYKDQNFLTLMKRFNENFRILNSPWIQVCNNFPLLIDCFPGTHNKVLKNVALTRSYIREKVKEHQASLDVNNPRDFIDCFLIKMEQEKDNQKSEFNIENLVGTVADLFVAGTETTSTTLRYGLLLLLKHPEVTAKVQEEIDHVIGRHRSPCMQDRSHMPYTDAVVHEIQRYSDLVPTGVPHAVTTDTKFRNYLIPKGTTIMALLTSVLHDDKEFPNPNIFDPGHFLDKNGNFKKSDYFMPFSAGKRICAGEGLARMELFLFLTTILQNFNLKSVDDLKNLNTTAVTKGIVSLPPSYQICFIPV

Cytochrome P450 2C19 = Cytochrome P450 2C19 (Homo sapiens, UniProt P33261); assay: Drug metabolism in human recombinant CYP2C19 mediated oxidative metabolism at 10 uM; format: ADME; conditions: recombinant enzyme; outline: as §2
Cytochrome P450 4A11 = target: T3, Cytochrome P450 4A11 (Homo sapiens, UniProt Q02928); assay: Drug metabolism in human recombinant CYP4A11 mediated oxidative metabolism at 10 uM; format: ADME; conditions: recombinant enzyme; outline: as §2
T3 sequence (Q02928 whole entry): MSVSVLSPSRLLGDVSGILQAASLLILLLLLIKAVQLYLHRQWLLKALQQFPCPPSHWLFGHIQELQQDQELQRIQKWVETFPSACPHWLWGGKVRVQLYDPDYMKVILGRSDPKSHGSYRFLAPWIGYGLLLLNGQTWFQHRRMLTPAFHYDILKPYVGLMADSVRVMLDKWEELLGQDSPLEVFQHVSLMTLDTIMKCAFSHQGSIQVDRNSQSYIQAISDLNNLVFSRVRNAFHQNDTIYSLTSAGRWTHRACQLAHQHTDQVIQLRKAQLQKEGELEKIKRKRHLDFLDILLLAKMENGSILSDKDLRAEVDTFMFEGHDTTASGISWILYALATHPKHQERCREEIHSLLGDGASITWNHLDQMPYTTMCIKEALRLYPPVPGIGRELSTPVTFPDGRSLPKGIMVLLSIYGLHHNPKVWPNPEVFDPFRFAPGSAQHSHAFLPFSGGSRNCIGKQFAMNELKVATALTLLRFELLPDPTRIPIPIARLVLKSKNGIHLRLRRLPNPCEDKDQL

[3] = Drug metabolism in cynomolgus monkey liver microsomes assessed as (2S)-2-amino-5-((2R)-1-(carboxymethylamino)-3-((6S)-2,6-dihydroxy-6-((3S,5R,8R,9R,10R,12R,13R,14R,17S)-12-hydroxy-4,4,8,10,14-pentamethyl-3-((2R,3R,4S,5S,6R)-3,4,5-trihydroxy-6-(hydroxymethyl)tetrahydro-2H-pyran-2-yloxy)hexadecahydro-1H-cyclopenta[a]phenanthren-17-yl)-2-methylheptan-3-ylthio)-1-oxopropan-2-ylamino)-5-oxopentanoic acid formation at 10 uM by LC/MS analysis in presence of 1 uM ketoconazole; format: ADME, Macaca fascicularis
Outline: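 Cynomolgus monkey liver microsomes (1 mg/ml) with 2 mM GSH, 10 µM Rh2 and 1.0 µM ketoconazole preincubated 10 min before adding 2 mM NADPH; GSH conjugate measured by LC/ion-trap MSn peak area; duplicates.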

[4] = Drug metabolism in cynomolgus monkey liver microsomes assessed as (24S,25)-epoxydamma-rane-12,20-diol-3-beta-D-glucopyranoside formation at 10 uM after 1 hr by LC/MS analysis in presence of GSH; format: ADME, Macaca fascicularis
Outline: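 Male cynomolgus monkey liver microsomes (1 mg/ml) with 10 µM Rh2, 2 mM GSH and 2 mM NADPH in 100 mM potassium phosphate pH 7.4, 37°C, 60 min after 3 min preincubation; microsomes start reaction; ice-cold acetonitrile stop; no-NADPH controls; duplicates; LC/ion-trap MSn detection.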

Chain of Cytochrome P450 2C19 (P33261 whole entry): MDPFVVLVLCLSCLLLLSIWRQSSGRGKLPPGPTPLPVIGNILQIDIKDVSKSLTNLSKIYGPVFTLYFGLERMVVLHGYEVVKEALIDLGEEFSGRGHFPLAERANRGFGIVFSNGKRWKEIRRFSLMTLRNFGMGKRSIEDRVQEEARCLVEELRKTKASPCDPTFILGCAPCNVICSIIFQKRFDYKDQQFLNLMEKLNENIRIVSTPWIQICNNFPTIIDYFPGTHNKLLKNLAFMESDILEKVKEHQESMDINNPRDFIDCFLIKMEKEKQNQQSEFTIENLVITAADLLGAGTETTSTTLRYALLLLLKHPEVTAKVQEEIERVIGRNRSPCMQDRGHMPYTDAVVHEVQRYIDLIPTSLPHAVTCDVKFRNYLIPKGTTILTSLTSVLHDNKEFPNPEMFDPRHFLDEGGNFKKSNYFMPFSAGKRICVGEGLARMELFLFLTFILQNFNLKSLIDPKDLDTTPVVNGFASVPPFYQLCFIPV

In the case of `CC(C)=CCC[C@](C)(O)[C@H]1CC[C@]2(C)[C@@H]1[C@H](O)C[C@@H]1[C@@]3(C)CC[C@H](O[C@@H]4O[C@H](CO)[C@@H](O)[C@H](O)[C@H]4O)C(C)(C)[C@@H]3CC[C@]12C` [GINSENOSIDE RH2], the Drug metabolism (Liver microsome [1]) was “metabolite_detected”, the Drug metabolism (Liver microsome [2]) was “metabolite_detected” and the Drug metabolism (Cytochrome P450 2A6) was “metabolite_not_detected”. The Drug metabolism (Cytochrome P450 2C8) was “metabolite_not_detected”, the Drug metabolism (Cytochrome P450 2C19) was “metabolite_not_detected” and the Drug metabolism (Cytochrome P450 4A11) was “metabolite_not_detected”. The Drug metabolism [3] was “metabolite_not_detected” and the Drug metabolism [4] was “metabolite_detected”.
